Measurements taken from ChEMBL document CHEMBL3352329, “Antifungal activity of resveratrol derivatives against Candida species” (2014).
≈ marks a conversion by molar mass, not a printed value. Calls of active or inactive are those of the source. No cut-off for these calls is given here.

Experiments:
[Candida] inconspicua = Antifungal activity against Candida inconspicua clinical isolate assessed as growth inhibition after 48 hrs by broth microdilution method; format: functional; details: Pichia inconspicua
Method in brief: (§1)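 CLSI broth microdilution with serial 2-fold dilutions in RPMI AutoMod medium. Inoculum from a 0.5 McFarland suspension (10^6 cfu/mL). Plates incubated 48 h at 32 °C, then OD read at 630 nm. MIC95 is the lowest concentration giving 95% growth inhibition versus untreated control. Mean of two independent experiments, each run in triplicate.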

Kluyveromyces marxianus = experiment: Antifungal activity against Candida kefyr clinical isolate assessed as growth inhibition after 48 hrs by broth microdilution method; format: functional; method in brief: as §1
Nakaseomyces glabratus = experiment: Antifungal activity against Candida glabrata ATCC 90030 assessed as growth inhibition after 48 hrs by broth microdilution method; format: functional; details: ATCC 90030, 48 h; method in brief: as §1
Clavispora lusitaniae = experiment: Antifungal activity against Candida lusitaniae CBS 6936 assessed as growth inhibition after 48 hrs by broth microdilution method; format: functional; details: CBS 6936, 48 h; method in brief: as §1
Candida tropicalis [1] = experiment: Antifungal activity against Candida tropicalis ATCC MYA-3404/T1 assessed as growth inhibition after 48 hrs by broth microdilution method; format: functional; details: ATCC MYA-3404/T1, 48 h; method in brief: as §1
Pichia norvegensis = experiment: Antifungal activity against Candida norvegensis clinical isolate assessed as growth inhibition after 48 hrs by broth microdilution method; format: functional; method in brief: as §1
Debaryomyces hansenii = experiment: Antifungal activity against Candida famata VKMY-9 assessed as growth inhibition after 48 hrs by broth microdilution method; format: functional; details: VKMY-9, 48 h; method in brief: as §1
Candida dubliniensis = experiment: Antifungal activity against Candida dubliniensis ATCC MYA-646 assessed as growth inhibition after 48 hrs by broth microdilution method; format: functional; details: ATCC MYA-646, 48 h; method in brief: as §1
Pichia kudriavzevii = experiment: Antifungal activity against Candida krusei ATCC 6258 assessed as growth inhibition after 48 hrs by broth microdilution method; format: functional; details: ATCC 6258, 48 h; method in brief: as §1
Candida parapsilosis = experiment: Antifungal activity against Candida parapsilosis ATCC 22019 assessed as growth inhibition after 48 hrs by broth microdilution method; format: functional; details: Lodderomyces parapsilosis, ATCC 22019, 48 h; method in brief: as §1
Candida albicans [2] = experiment: Antifungal activity against Candida albicans SC5314 ATCC MYA-2876 assessed as growth inhibition after 48 hrs by broth microdilution method; format: functional; details: SC5314 ATCC MYA-2876, 48 h; method in brief: as §1
[3] = test system: Meyerozyma guilliermondii; experiment: Antifungal activity against Candida guilliermondii ATCC 6260 assessed as growth inhibition after 48 hrs by broth microdilution method; format: functional; details: ATCC 6260, 48 h; method in brief: as §1
Candida tropicalis [4] = experiment: Antifungal activity against Candida tropicalis ATCC MYA-3404/T1 assessed as growth inhibition at 300 ug/ml after 48 hrs by broth microdilution method; format: functional, organism-based
Method in brief: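 Broth microdilution per CLSI, serial 2-fold dilutions in RPMI AutoMod medium; inoculum 0.5 McFarland (10^6 cfu/mL). Incubation 48 h at 32 °C, OD 630 nm read; activity judged against untreated control, MIC95 being lowest concentration giving 95% growth inhibition; 300 μg/mL highest concentration tested. Two independent experiments, each in triplicate; mean values.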

Candida albicans [5] = experiment: Antifungal activity against Candida albicans SC5314 ATCC MYA-2876 assessed as growth inhibition at 300 ug/ml after 48 hrs by broth microdilution method; format: functional, organism-based
Method in brief: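 Broth microdilution in RPMI AutoMod medium against SC5314, tested up to 300 μg/mL, the highest concentration used. Inoculum from a 0.5 McFarland suspension (10^6 cfu/mL). Incubated 48 h at 32 °C, growth read as OD at 630 nm. Activity judged as 95% growth inhibition versus control. Two independent experiments, each in triplicate.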

Candida albicans [6] = experiment: Antifungal activity against Candida albicans SC5314 ATCC MYA-2876 assessed as inhibition of hyphal formation at 14 ug/ml after 48 hrs by microscopy; format: functional, organism-based
Method in brief: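 Yeast-to-hyphae transition of SC5314 examined after 48 h at 32 °C in RPMI medium. Cells exposed to 7, 14 or 28 μg/mL alongside untreated control cells. Hyphal formation assessed by comparing cell morphology between treated and control cultures.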

| SMILES | MIC95 ([Candida] inconspicua) [µg/mL] | MIC95 (Kluyveromyces marxianus) [µg/mL] | MIC95 (Nakaseomyces glabratus) [µg/mL] | MIC95 (Clavispora lusitaniae) [µg/mL] | MIC95 (Pichia norvegensis) [µg/mL] | MIC95 (Debaryomyces hansenii) [µg/mL] | MIC95 (Candida dubliniensis) [µg/mL] | MIC95 (Pichia kudriavzevii) [µg/mL] | MIC95 (Candida parapsilosis) [µg/mL] | MIC95 (Candida albicans [2]) [µg/mL] | MIC95 [3] [µg/mL] | growth inhibition (GI) (Candida albicans [5]) | other results |
| --- | --- | --- | --- | --- | --- | --- | --- | --- | --- | --- | --- | --- | --- |
| COc1ccc(/C=C/c2cc(O)cc(OC)c2)cc1 | 37 (≈ 144 µM) | 18 (≈ 70.2 µM) | 37 (≈ 144 µM) | 37 (≈ 144 µM) | 37 (≈ 144 µM) | 9 (≈ 35.1 µM) | 18 (≈ 70.2 µM) | 37 (≈ 144 µM) | 18 (≈ 70.2 µM) | 37 (≈ 144 µM) | 18 (≈ 70.2 µM) |  | MIC95 (Candida tropicalis [1]): 27 µg/mL (≈ 105 µM) |
| COc1cc(O)cc(/C=C/c2ccc(O)cc2)c1 | 300 (≈ 1240 µM) | 150 (≈ 619 µM) | 300 (≈ 1240 µM) | 300 (≈ 1240 µM) | 300 (≈ 1240 µM) | 18 (≈ 74.3 µM) | 150 (≈ 619 µM) | 300 (≈ 1240 µM) | 300 (≈ 1240 µM) | 300 (≈ 1240 µM) | 150 (≈ 619 µM) |  | growth inhibition (GI) (Candida tropicalis [4]): inactive |
| CC(=O)Oc1cc(/C=C/c2ccc(O)cc2)cc(OC(C)=O)c1 |  |  |  |  |  |  |  |  |  |  |  | inactive |  |
| CC(=O)Oc1cc(O)cc(/C=C/c2ccc(O)cc2)c1 |  |  |  |  |  |  |  |  |  |  |  | inactive |  |
| CC(=O)Oc1ccc(/C=C/c2cc(O)cc(OC(C)=O)c2)cc1 |  |  |  |  |  |  |  |  |  |  |  | inactive |  |
| CC(=O)Oc1ccc(/C=C/c2cc(OC(C)=O)cc(OC(C)=O)c2)cc1 |  |  |  |  |  |  |  |  |  |  |  | inactive |  |
| CC(=O)Oc1ccc(/C=C/c2cc(OC(C)=O)cc3c2[C@H](c2cc(OC(C)=O)cc(OC(C)=O)c2)[C@@H](c2ccc(OC(C)=O)cc2)O3)cc1 |  |  |  |  |  |  |  |  |  |  |  | inactive |  |
| COc1ccc(/C=C/c2cc(OC)cc(OC)c2)cc1 |  |  |  |  |  |  |  |  |  |  |  | inactive |  |
| OC[C@H]1O[C@@H](Oc2cc(O)cc(/C=C/c3ccc(O)cc3)c2)[C@H](O)[C@@H](O)[C@@H]1O |  |  |  |  |  |  |  |  |  |  |  | inactive |  |
| Oc1ccc(/C=C/c2cc(O)cc(O)c2)cc1 |  |  |  |  |  |  |  |  |  |  |  | inactive |  |
| Oc1ccc([C@H]2c3c(O)cc(O)cc3[C@H]3c4c(cc(O)cc4[C@@H]2O)O[C@@H]3c2ccc(O)cc2)cc1 |  |  |  |  |  |  |  |  |  |  |  | inactive |  |
| Oc1ccc([C@H]2Oc3ccc(/C=C/c4cc(O)cc5c4[C@@H](c4cc(O)cc(O)c4)[C@H](c4ccc(O)cc4)O5)cc3[C@@H]2c2cc(O)cc3c2[C@H](c2cc(O)cc(O)c2)[C@@H](c2ccc(O)cc2)O3)cc1 (mixture of isomers) | 300 | 150 | 300 | 300 | 300 | 18 | 150 | 300 | 300 | 300 | 150 |  | growth inhibition (GI) (Candida tropicalis [4]): inactive |
| COc1ccc(/C=C/c2cc(OC)cc3c2[C@H](c2cc(OC)cc(OC)c2)[C@@H](c2ccc(OC)cc2)O3)cc1 (relative stereo) |  |  |  |  |  |  |  |  |  |  |  | inactive |  |
| Oc1ccc(/C=C/c2cc(O)cc3c2[C@H](c2cc(O)cc(O)c2)[C@@H](c2ccc(O)cc2)O3)cc1 (relative stereo) |  |  |  |  |  |  |  |  |  |  |  | inactive |  |
| Nc1nc(=O)[nH]cc1F [FLUCYTOSINE] | 4 (≈ 31 µM) | 4 (≈ 31 µM) | 4 (≈ 31 µM) | 2 (≈ 15.5 µM) | 4 (≈ 31 µM) | 2 (≈ 15.5 µM) | 2 (≈ 15.5 µM) | 4 (≈ 31 µM) | 4 (≈ 31 µM) | 2 (≈ 15.5 µM) | 2 (≈ 15.5 µM) |  | MIC95 (Candida tropicalis [1]): 4 µg/mL (≈ 31 µM) |
| COc1cc(/C=C/c2ccc(O)cc2)cc(OC)c1 [PTEROSTILBENE] | 28 (≈ 109 µM) | 14 (≈ 54.6 µM) | 28 (≈ 109 µM) | 28 (≈ 109 µM) | 28 (≈ 109 µM) | 7 (≈ 27.3 µM) | 14 (≈ 54.6 µM) | 28 (≈ 109 µM) | 14 (≈ 54.6 µM) | 28 (≈ 109 µM) | 7 (≈ 27.3 µM) |  | inhibition (Candida albicans [6]): Active; MIC95 (Candida tropicalis [1]): 28 µg/mL (≈ 109 µM) |
| COc1ccc(/C=C/c2cc(O)cc(O)c2)cc1 [RESVERATROL 4'-METHYL ETHER] | 300 (≈ 1240 µM) | 150 (≈ 619 µM) | 150 (≈ 619 µM) | 300 (≈ 1240 µM) | 75 (≈ 310 µM) | 18 (≈ 74.3 µM) | 150 (≈ 619 µM) | 150 (≈ 619 µM) | 300 (≈ 1240 µM) | 150 (≈ 619 µM) | 150 (≈ 619 µM) |  | MIC95 (Candida tropicalis [1]): 300 µg/mL (≈ 1240 µM) |
